The values below come from ChEMBL document CHEMBL1275508, “Edelfosine induces an apoptotic process in Leishmania infantum that is regulated by the ectopic expression of Bcl-XL and Hrk” (2008).

The test system of assay [1] is Leishmania infantum. The assay is described as follows: Antimicrobial activity against Leishmania infantum promastigotes assessed as increase in DNA degradation after 24 hrs by flow cytometry. Format: functional, organism-based. In short, it runs like this:
(§1)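 Exponentially growing L. infantum promastigotes (2 × 10^6/ml, strain M/CAN/ES/96/BCN150 MON-1) exposed 24 h to increasing drug concentrations; DNA content analysed by flow cytometry, scoring percentage of hypodiploid cells as DNA degradation.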

Assay [2] relates to Leishmania infantum. The assay is described as follows: Antimicrobial activity against Leishmania infantum promastigotes assessed as increase in hypodiploid cell formation after 24 hrs by flow cytometry. Format: functional, organism-based. The method in brief:
as §1
On the technique in general: Flow cytometry measures light scatter and fluorescence of single cells or particles in a stream.

For assay [3], the system named is Leishmania infantum. The assay is described as follows: Antimicrobial activity against Leishmania infantum promastigotes. Format: functional. As to conditions: read-out: LD50 (the source's name). The method in brief: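 L. infantum promastigotes (M/CAN/ES/96/BCN150 MON-1), exponentially growing at 2 × 10^6 parasites/ml, incubated 24 h with increasing drug concentrations; stained with 5 µM propidium iodide and dead (PI-positive) parasites counted by flow cytometry; 50% lethal dose estimated from concentration–response fit.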

Assay [4] deals with Leishmania infantum. The assay is described as follows: Induction of apoptosis in wild-type Leishmania infantum promastigotes cells at 40 uM after 24 hrs by TUNEL assay. Format: functional. In short, it runs like this: (§2)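 Wild-type promastigotes or those transfected with empty pX63, pX63-bcl-XL (HA-tagged) or pX63-hrk (FLAG-tagged) left untreated or exposed to 40 µM drug for 24 h; DNA nicks labelled by TUNEL, imaged by confocal microscopy with PI and DIC; percentage TUNEL-positive cells from image analysis, mean ± SD, n = 3.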

The subject of assay [5] is Leishmania infantum. The assay is described as follows: Induction of apoptosis in Leishmania infantum promastigotes cells harboring pX63 expression vector at 40 uM after 24 hrs by TUNEL assay. The format is functional. The method in brief:
as §2

The test system of assay [6] is Leishmania infantum. The assay is described as follows: Induction of apoptosis in Leishmania infantum promastigotes cells harboring with plasmid pX63 carrying Hrk gene at 40 uM after 24 hrs by TUNEL assay. Format: functional. In short, it runs like this:
as §2

The test system of assay [7] is Leishmania infantum. The assay is described as follows: Induction of apoptosis in Leishmania infantum promastigotes cells harboring with plasmid pX63 carrying Bcl-XL gene at 40 uM after 24 hrs by TUNEL assay. Format: functional. The method in brief: as §2

With `CCCCCCCCCCCCCCCCOP(=O)([O-])OCC[N+](C)(C)C` [MILTEFOSINE], the Activity entry with Leishmania infantum [1] and in the assay with Leishmania infantum [2] was “Dose-dependent effect” throughout. Moreover, the LC50 with Leishmania infantum [3] was found to be 47 µM.
On to `CCCCCCCCCCCCCCCCCCOCC(COP(=O)([O-])OCC[N+](C)(C)C)OC` (stereo not given) [EDELFOSINE], for which the Activity is 42.5% in the assay on Leishmania infantum [4]; 47.4% in the assay with Leishmania infantum [5]; “Dose-dependent effect” with Leishmania infantum [1]; “Dose-dependent effect” in the assay with Leishmania infantum [2]; 92.5% with Leishmania infantum [6]; 26.7% in the assay on Leishmania infantum [7]. Moreover, the LC50 in the assay with Leishmania infantum [3] worked out at 27 µM.
